Screens from PubChem.
A selection: hits, their analogues and other compounds. The true share with any hit is near 9.2%.
L major viab – reduces viability of Leishmania major promastigotes; resazurin fluorescence viability; inhibition, % at 10 µM; hit rate 9% among 200,000; AID 1063; in the data active = inhibition above about 50%;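 note: promastigotes grown with compound for 44 hours at 28 °C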
HCT116 PTEN-null – growth suppressors of cells with PTEN tumor suppressor deletion. HCT116 PTEN-null viability, CellTiter-Glo, 60 h; active compounds read low. viability, % at 10 µM. hit rate 1.2% among 140,000;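 active = viability at or below a set limit, 4 SD under the median of all tested compounds, cut at about 3.7% in these data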;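 note: PTEN knockout HCT116 line with beta catenin targeted HCT116 as companion control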
bCat KO growth – beta-catenin-lacking colon tumor cell growth suppression; HCT116 beta-catenin knockout viability, CellTiter-Glo, 60 h; active compounds read low; viability, % at 10 µM; hit rate 1.5% among 140,000; AID 818;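 active = viability at or under a set limit, the compound median less 4 SD, cut at about 6% in these data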;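 note: 0% = Hyamine 1622 control at 20 µM and 100% = untreated cell control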
Autophagy HCS – alters autophagy in cells; MEF GFP-LC3 puncta imaging; test concentration mostly 10 µM; calls only at 10 µM (by protocol); hit rate 0.98% among 190,000; AID 463193;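 active = percentage of spot-positive cells more than 3 SD above its plate mean, without a fluorescence outlier flag or 80% toxicity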;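 note: spot-positive cell cutoff set from DMSO-treated cells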
Dynein cargo inh – blocks dynein driven cargo transport along microtubules; 3617.4 mouse cells, GR-EGFP nuclear translocation imaging; test concentration mostly 20 µM; stimulated with dexamethasone, 1 µM; active compounds read low; hit rate 0.47% among 220,000; z-score, hits read low;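 active = plate z-score of nuclear minus cytoplasmic receptor signal below a set negative limit, without overly bright fluorescence or cell loss, cut at about -3.5 in these data, passing the limit was not always enough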;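 note: z-score of nuclear minus cytoplasmic ring GR-EGFP intensity difference per well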
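Buffer or medium: Induction medium lacking tetracycline, stripped serum | Also added: Dexamethasone agonist, 1.0 µM final, for 30 min | Timing: 48 h induction, 1 h compound, 30 min dex at 37 °C | Detection: Formaldehyde fixation, Hoechst nuclear stain, 10x automated fluorescence imaging | Measure: Nuclear versus cytoplasmic GR-EGFP signal, averaged per well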
* hit, by the source's call; i = inactive; . = not tested or not shown; + = active, no number.

SMILES	L major viab	HCT116 PTEN-null	bCat KO growth	Autophagy HCS	Dynein cargo inh
O=C(NCc1ccco1)c1ccc(Cl)nc1	.	.	.	.	0.74
CN1CCN(c2cc3c(c4c2[nH]c2ccccc24)C(=O)CC(C)(C)C3)CC1	95*	1.8*	1.4*	i	-0.47
O=C1N(Cc2cccnc2)C[C@@H]2C[C@@H](c3ccccc3C#Cc3ccccc3)N3CCC[C@@]123	6	.	.	i	-0.28
CN1CCN(CC(=O)Nc2nc(-c3ccccc3)cs2)CC1	5	85	80	i	-0.97
COc1ccc(C(=O)/C=C/c2ccccc2C(F)(F)F)cc1	54*	14	13	i	-3.1
Cc1ccc2c(c1)C(c1ccc([N+](=O)[O-])cc1)=NNC(c1ccc(Br)cc1)=N2	53*	2.5*	3.5*	i	-0.022
O=C(N/N=C/c1cc2c(cc1Br)OCO2)c1c[nH]c2ccccc12	80*	.	.	i	-0.18
CCOC(=O)c1nnn(-c2nonc2N)c1CSc1nnc(N)s1	-4	.	.	i	0.12
Fc1ccccc1/C=N/Nc1ncnc2nc[nH]c12	52*	74	66	i	0.53
CC12CCC(C(=O)Nc3nc4ccccc4s3)(OC1=O)C2(C)C (stereo not given)	4	.	.	i	-0.54
S=C(NN=C(C1CC1)C1CC1)Nc1ccccc1	67*	92	109	i	-0.24
Fc1ccccc1COc1ccc2ccccc2c1CNc1nn[nH]n1	-9	.	.	i	0.23
CC(C)(C)c1ccc(C(=O)OCCNC(=O)c2c(Cl)nc3ccccn23)cc1	76*	80	77	i	-0.27
COc1ccc(/C=c2/sc3nc(-c4ccccc4)c(-c4ccccc4)n3c2=O)cc1	-4	91	93	i	-1.1
C#CCN(C(=O)CC1C(=O)NCCN1C/C=C/c1ccccc1)C1CCCCC1 (stereo not given)	-3	.	.	i	0.78
Cc1csc(NC(=O)C2CCCN(S(=O)(=O)c3ccc(Br)s3)C2)n1 (stereo not given)	61*	49	27	i	-0.59
CCCCNCCOCCOc1ccc(C)cc1[N+](=O)[O-]	91*	84	90	i	-0.56
COC(=O)N/N=C/c1ccc(OC(=O)c2ccco2)c(OC)c1	.	.	.	.	-0.15
CCN(CC)c1ccc(/C=C/C(=O)c2cccnc2)cc1	49	.	.	i	0.48
CCN(CC)C(=O)Cn1cc(C(=O)C(=O)NCc2ccco2)c2ccccc21	-4	.	.	i	0.6
COc1ccc(NS(=O)(=O)c2cccc(NC(=O)NCCCl)c2)cc1	71*	.	.	i	-0.041
O=C(Cn1cccc1)N1CCN(C(c2ccccc2)c2ccccc2)CC1	30	98	93	i	1
Cc1ccc(NC(=O)Nc2ccc3c(c2)nc(C)n3C)cc1C	1	.	.	i	1.1
CCn1c(=O)n(CC)c2cc(S(=O)(=O)NCCOc3ccccc3)c(C)cc21	99*	95	93	i	0.42
CCC(=O)NC(c1ccco1)c1cc(Cl)c2cccnc2c1O (stereo not given)	15	.	.	i	-1.1
SMILES	L major viab	HCT116 PTEN-null	bCat KO growth	Autophagy HCS	Dynein cargo inh
CCCn1c(=N)n(CC(=O)c2ccc([N+](=O)[O-])cc2)c2ccccc21	64*	.	.	i	-0.071
C=CCNCCCCOc1ccc(OCC)cc1	100*	82	79	i	-1.1
CCOC(=O)c1c(C)oc2cc(Br)c(OC(=O)N3CCOCC3)cc12	15	87	89	i	-0.17
COCC(C)n1c(SCC(=O)c2cc(C)n(C)c2C)nc2ccccc2c1=O (stereo not given)	84*	.	.	i	-0.17
O=C(Cn1[nH]c(=O)c2ccccc2c1=O)N1CC=C(c2ccccc2)CC1	4	93	72	i	1.3
CCN(CCNC(=O)C1CCCN(S(=O)(=O)CC)C1)c1ccccc1 (stereo not given)	-3	95	100	i	-0.17
Cc1ccc(C2=C(c3ccc([N+](=O)[O-])cc3)C(=O)OC2)cc1C	3	.	.	+	-1.5
CC1=CC(=O)c2ccccc2C1=O	-1	41	44	i	-1.9
COc1ccc(CCNCC(=O)Nc2ccccc2C(F)(F)F)cc1	-9	.	.	i	-0.72
c1ccc(-c2nc(NCCCn3ccnc3)c3ccccc3n2)cc1	54*	.	.	i	-0.52
NC(=S)Nc1cccc2[nH]ccc12	0	.	.	i	0.45
COc1cccc(OCC(O)CN2CCC(C)CC2)c1 (stereo not given)	71*	.	95	i	-0.19
COc1ccc(N2CCN(c3nc(-c4cccs4)nc4ccccc34)CC2)cc1	36	.	.	i	0.57
Cc1oc(-c2cccc(Cl)c2)nc1CN1CCC(C(=O)NCc2cccnc2)CC1	-5	89	83	i	4
O=C(CN1C2=NCCCN2c2ccccc21)c1ccc([N+](=O)[O-])cc1	1	.	.	i	-1.3
COc1cc(CNC2CCCC2)cc(Cl)c1OCc1ccccc1F	100*	1.1*	1.1*	i	0.24
O=C(O)CCCCCN1C(=O)/C(=C\c2cn(-c3ccccc3)nc2-c2cccs2)SC1=S	.	.	.	.	0.19
Cn1c(-c2ccc(F)cc2)cnc1NCc1cc2c(cc1[N+](=O)[O-])OCO2	99*	82	85	i	0.16
C1CN(CC23CC4CC(CC(C4)C2)C3)CCO1	81*	98	85	i	0.57
CC1=NN(c2ccccc2)C(=O)/C1=C/c1cc2cc(C)ccc2nc1N1CCCCC1	90*	24	34	i	0.082
Cc1ccc(NC(=S)N2CCN(Cc3ccc4c(c3)OCO4)CC2)c(C)c1	89*	.	.	i	-0.64
Cc1ccc2nc(/C(C#N)=C\c3cc(C)n(-c4cccc([N+](=O)[O-])c4)c3C)[nH]c2c1	85*	51	42	i	1.4
CCN(CC)c1cc(C)c2cc(NC(=O)c3ccc(Br)o3)ccc2n1	80*	9	12	i	-1.1
O=C(c1ccc(Cl)c(S(=O)(=O)N2CCOCC2)c1)N(c1ccccn1)C1CCCCC1	2	.	.	i	-0.41
CC(=O)N(Cc1ccccc1)c1nc(-c2ccccc2)cs1	3	.	.	i	0.037
Cc1cc(C)cc(OCCCOc2cccc3cccnc23)c1	82*	72	79	i	0.24
O=C(CC1Sc2ncnn2C1=O)Nc1ccccc1 (stereo not given)	100*	94	94	i	0.6
